Laboratory results as given in PubChem BioAssay.
Unmarked numbers belong to inactive results. Some of the results follow. The source made the active and inactive calls.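 How the source made its calls, unless noted: active means substances whose mean melting-temperature shift, as a percentage of the reference inhibitor's shift, reaches about 5.3% (limit read from the data); inactive means the rest.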

test system: not listed separately; experiment: inhibition of Brca1/Bard1 split-luciferase complementation, confirmation, counter-screen for Mdm2/MdmX interaction inhibitor project, luminescence, single concentration (AID 504668; call rule not given here); conditions: Brca1/Bard1 bimolecular luciferase complementation counterscreen, at 8 µM, active compounds read high

Q: Which inhibition does the source give for `CCOC(=O)c1sc(NC(=O)c2cc(-c3ccccc3C)nc3ccccc23)c(C#N)c1C` here?
A: Its inhibition is 32.4% (active).

Q: With `COC(=O)C1=C(C)N(Cc2ccccc2)C(=NCC(C)C)N[C@H]1c1cccc(C(F)(F)F)c1` as the molecule, how does the inhibition read?
A: Its inhibition is 26.2% (active).

Q: For `O=C(C[C@@H]1C/C=C/CC[C@H](Cc2ccc(F)cc2)C(=O)OC[C@@H](Cc2ccccc2)NC1=O)N[C@H](CO)Cc1ccccc1`, which inhibition is on record?
A: The inhibition was 29.8% (active).

Q: Which inhibition does the source give for `CCCCCCc1cc2cc(S(=O)(=O)c3ccc(F)c(Cl)c3)c(=O)oc2cc1O` here?
A: The inhibition was 27.6% (active).

Q: Which inhibition does the source give for `CCCCCc1cc(=O)oc2c(C(CCN(CC)CC)c3cc(OC)c(OC)c(OC)c3)c(OC)cc(OC)c12` (stereo not given) here?
A: Its inhibition is 32% (active).

Q: Which inhibition does the source give for `CN(C)CCCNC(=O)c1ccc(-c2nc(-c3ccc(Cl)cc3)cs2)cc1` here?
A: Its inhibition is 28.3% (active).

Q: For `Cc1ccc(NC(=O)CSc2nc3ccc(Nc4nc(N5CCOCC5)nc(N5CCOCC5)n4)cc3s2)cc1`, which inhibition is on record?
A: Its inhibition is 26.2% (active).

Q: With `Cc1cc(NC(=O)c2cncc(Br)c2)ccc1NC(=O)c1cc2ccccc2o1` as the molecule, how does the inhibition read?
A: The inhibition was 28.6% (active).

Q: For `CCCCCCCNC(=O)C1(CC2CC(c3ccc(Cl)cc3)=NO2)CCNCC1` (stereo not given), which inhibition is on record?
A: Its inhibition is 25.4% (active).

target: Carboxy-terminal domain RNA polymerase II polypeptide A small phosphatase 1 (Homo sapiens) (UniProt Q9GZU7); experiment: Scp-1 binding by thermal shift, confirmation, orthogonal assay for Scp-1 inhibitor project, biophysical, differential scanning fluorimetry (AID 540329); conditions: Recombinant SCP1, Sypro Orange thermal shift Tm; at 40 µM; active compounds read high;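 further: 0% = Tm of DMSO wells and 100% = Tm with sodium orthovanadate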
Procedure, shortened: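 System: human Scp-1 phosphatase catalytic domain, residues 76-261; Quantity: 10 µM Scp-1 stock; Medium: Tris acetate pH 5.5, MgCl2, Tween-20; Compound dosing: single dose; Schedule: melting ramp from 20 to 95 °C at 0.03 °C/s; Measured by: differential scanning fluorimetry; Read-out basis: melting temperature shift relative to vanadate; Control set: vanadate reference.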

Chain of Carboxy-terminal domain RNA polymerase II polypeptide A small phosphatase 1 (Homo sapiens) (Q9GZU7 76-261 limits assumed): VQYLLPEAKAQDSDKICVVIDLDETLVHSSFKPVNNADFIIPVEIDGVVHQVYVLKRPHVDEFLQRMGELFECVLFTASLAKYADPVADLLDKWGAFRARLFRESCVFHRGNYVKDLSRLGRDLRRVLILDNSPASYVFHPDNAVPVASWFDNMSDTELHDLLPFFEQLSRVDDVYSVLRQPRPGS

Q: Which thermal shift relative to vanadate control does the source give for `CN(c1ccccc1)S(=O)(=O)c1ccc(Cl)c(C(=O)OCC(=O)NCc2ccco2)c1` here?
A: Its thermal shift relative to vanadate control is -14.8%.

Q: With `N#Cc1c(-c2cccs2)nc(SCC(=O)c2ccc(Br)cc2)[nH]c1=O` as the molecule, how does the thermal shift relative to vanadate control read?
A: Its thermal shift relative to vanadate control is -2.02%.

Q: For `Cc1c(CCC(=O)O)c(=O)oc2cc(OCc3ccc(Br)cc3)ccc12`, which thermal shift relative to vanadate control is on record?
A: Its thermal shift relative to vanadate control is -18.2%.

Q: With `Cc1nn(-c2cc(Cl)ccc2N)c(=O)c2ccccc12` as the molecule, how does the thermal shift relative to vanadate control read?
A: Its thermal shift relative to vanadate control is -6.02%.

Q: Which thermal shift relative to vanadate control does the source give for `C=C1c2cccc(OC)c2O[C@H](C(=O)OCC)[C@@H]1CCCCCC` here?
A: Its thermal shift relative to vanadate control is -6.9%.

Q: With `O=C(CCC(=O)N/N=C/c1ccc(Br)o1)N/N=C/c1ccc(Br)o1` as the molecule, how does the thermal shift relative to vanadate control read?
A: The thermal shift relative to vanadate control was -1.53%.

Q: For `CCc1ccc(NC(=O)CS(=O)CC(=O)NCCCc2ccccc2)cc1` (stereo not given), which thermal shift relative to vanadate control is on record?
A: The thermal shift relative to vanadate control was -12.5%.

Q: With `CO/N=C(\C(=O)N[C@@H]1C(=O)N2C(C(=O)O)=C(COC(C)=O)CS[C@H]12)c1csc(N)n1` (stereo in doubt) as the molecule, how does the thermal shift relative to vanadate control read?
A: The thermal shift relative to vanadate control was -5.16%.

Q: For `Cc1ccc(NC(=O)c2cc(-c3ccc(C)o3)nc3ccccc23)nc1`, which thermal shift relative to vanadate control is on record?
A: The thermal shift relative to vanadate control was 5.81% (active).

Q: Which thermal shift relative to vanadate control does the source give for `O=C(c1ccc(CS(=O)(=O)c2ccccc2)o1)N1CCN(c2ccccc2)CC1` here?
A: Its thermal shift relative to vanadate control is -3.55%.

Q: For `CCCc1nc(-c2cc3cc(C)ccc3[nH]c2=O)no1`, which thermal shift relative to vanadate control is on record?
A: Its thermal shift relative to vanadate control is -30.4%.

Q: Which thermal shift relative to vanadate control does the source give for `COc1ccc(Cl)cc1NC(=O)CCS(=O)(=O)c1ccc(Br)cc1` here?
A: The thermal shift relative to vanadate control was 3.48%.

Q: For `COc1ccc(Cl)cc1C=CC=NNC(=O)c1ccncc1`, which thermal shift relative to vanadate control is on record?
A: Its thermal shift relative to vanadate control is -17.4%.

Q: Which thermal shift relative to vanadate control does the source give for `CNS(=O)(=O)c1cccc(C(=O)OCC(=O)N2c3ccccc3NC(=O)C2(C)C)c1` here?
A: The thermal shift relative to vanadate control was 0.5%.

Q: With `Cc1ccn2c(=O)nc(SCC(=O)NCc3ccc4c(c3)OCO4)nc2c1` as the molecule, how does the thermal shift relative to vanadate control read?
A: Its thermal shift relative to vanadate control is -9.63%.

Q: With `O=S(=O)(Nc1ccccc1Cl)c1cccc2nsnc12` as the molecule, how does the thermal shift relative to vanadate control read?
A: Its thermal shift relative to vanadate control is -16.9%.

Q: With `COc1ccc(/C=C/C(=O)OCC(=O)NC2CCCCCC2)cc1OC` as the molecule, how does the thermal shift relative to vanadate control read?
A: Its thermal shift relative to vanadate control is -3.16%.

Q: Which thermal shift relative to vanadate control does the source give for `N#Cc1ccccc1CN1C(=O)S/C(=C/c2cccn2-c2cccc(C(=O)O)c2)C1=O` here?
A: Its thermal shift relative to vanadate control is 1.96%.

Q: With `O=C(Nc1cccc(F)c1)c1cc(-c2ccco2)nc2ccccc12` as the molecule, how does the thermal shift relative to vanadate control read?
A: Its thermal shift relative to vanadate control is -0.45%.

Q: Which thermal shift relative to vanadate control does the source give for `Cc1oc2c(C)c3oc(=O)c(CC(=O)N[C@@H](CC(C)C)C(=O)N[C@@H](Cc4ccccc4)C(=O)O)c(C)c3cc2c1C` here?
A: The thermal shift relative to vanadate control was -12.3%.

Q: For `O=C(Cn1cc(/C=N/NC(=O)c2cccc(C(F)(F)F)c2)c2ccccc21)Nc1ccc(F)cc1`, which thermal shift relative to vanadate control is on record?
A: The thermal shift relative to vanadate control was 10.6% (active).

Q: For `O=C(Nc1cc(S(=O)(=O)N2CCCCC2)ccc1Cl)C1COc2ccccc2O1` (stereo not given), which thermal shift relative to vanadate control is on record?
A: Its thermal shift relative to vanadate control is -12%.

Q: For `O=C(CCNC(=O)c1ccccc1)NN=Cc1ccc(Br)o1`, which thermal shift relative to vanadate control is on record?
A: Its thermal shift relative to vanadate control is -12.5%.

Q: For `COc1ccc(S(=O)(=O)c2c[nH]c(=S)[nH]c2=O)cc1Cl`, which thermal shift relative to vanadate control is on record?
A: Its thermal shift relative to vanadate control is 13.1% (active).

Q: With `O=C(COC(=O)c1ccccc1O)NCc1ccco1` as the molecule, how does the thermal shift relative to vanadate control read?
A: Its thermal shift relative to vanadate control is -13.8%.

Q: Which thermal shift relative to vanadate control does the source give for `COc1cccc(NC(C)=[N+](C)CCNS(=O)(=O)c2ccc(Cl)cc2)c1` here?
A: The thermal shift relative to vanadate control was -9.24%.

Q: For `Cc1ccc(C(=O)NNC(=O)c2cc3cc4ccccc4nc3s2)cc1`, which thermal shift relative to vanadate control is on record?
A: Its thermal shift relative to vanadate control is -10.9%.

Q: With `Cc1c(Cl)cnc(NC(=O)COC(=O)c2ccc(S(=O)(=O)NCc3ccco3)cc2)c1Cl` as the molecule, how does the thermal shift relative to vanadate control read?
A: The thermal shift relative to vanadate control was 10.3% (active).

Q: Which thermal shift relative to vanadate control does the source give for `CCCCCN1CC(O)=C(c2nc(-c3ccc(Cl)cc3)cs2)C1=N` here?
A: The thermal shift relative to vanadate control was -7.73%.

Q: With `O=C(NNC(=O)c1ccc2ccccc2c1)c1ccc(Cl)cc1` as the molecule, how does the thermal shift relative to vanadate control read?
A: The thermal shift relative to vanadate control was -19.4%.

Q: For `Cc1ccc(/C=C/C(=O)Nc2ccc([N+](=O)[O-])c(NC(=O)/C=C/c3ccc(C)o3)c2)o1`, which thermal shift relative to vanadate control is on record?
A: The thermal shift relative to vanadate control was 11% (active).
